Laboratory results published in ChEMBL document CHEMBL4004826, “Discovery of 1-(3-(benzyloxy)pyridin-2-yl)-3-(2-(piperazin-1-yl)ethyl)urea: A new modulator for amyloid beta-induced mitochondrial dysfunction” (Eur J Med Chem, 2017).

Legend:
[1] = molecular target: Peptidyl-prolyl cis-trans isomerase F, mitochondrial (Mus musculus) (UniProt Q99KR7); test: Inhibition of cyclophilin D in mouse HT22 cells assessed as reduction in amyloid beta (1 to 42) induced mitochondrial permeability transition pore opening by measuring increase in green to red fluorescence ratio at 5 uM pretreated for 10 mins followed by amyloid beta (1 to 42) stimulation measured at 1 hr interval for 3 hrs by JC-1 dye based fluorescence assay relative to control; assay type: cell-based; design: scale not given: the % may be the effect or the level left
How it was run: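 HT-22 cells, 30,000 per well, loaded with JC-1 at 7.5 µM final in phenol red-free Opti-MEM for 1 h 15 min at 37 °C, then PBS-washed. Compound at 5 µM for 10 min at 37 °C, then Aβ1-42 (5 µM solution) added. Red (ex/em 530/580 nm) and green (485/530 nm) fluorescence read hourly for 3 h. Green/red ratio normalized to the Aβ-alone control as 100%.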

[2] = molecular target: Peptidyl-prolyl cis-trans isomerase F, mitochondrial (Mus musculus) (UniProt Q99KR7); test: Inhibition of Cyclophilin D in mouse HT22 cells assessed as reduction in amyloid beta (1 to 42) induced decrease in cell viability at 5 uM after 24 hrs by MTT assay relative to control; assay type: cell-based
How it was run: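 HT-22 cells, 5000 per well, pretreated 10 min with compound, then Aβ1-42 added and incubated 24 h at 37 °C. MTT added for 2 h, then acidified Triton/isopropanol solubilization, and absorbance read at 570 nm. Percent inhibition calculated relative to vehicle control with Aβ.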

[3] = molecular target: Peptidyl-prolyl cis-trans isomerase F, mitochondrial (Mus musculus) (UniProt Q99KR7); test: Inhibition of Cyclophilin D in mouse HT22 cells assessed as reduction in amyloid beta (1 to 42) induced reactive oxygen species production at 5 uM after 6 hrs by CMH2DCFDA dye based fluorescence assay relative to control; assay type: cell-based
How it was run: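 HT-22 cells, 10,000 per well, treated with compound plus Aβ1-42 in Opti-MEM for 6 h. Cells loaded with CM-H2DCFDA (diluted from 1 mM stock) in HBSS for 30 min at 37 °C, then Hoechst added. Total fluorescence intensity per well taken from high-content imaging. Inhibition expressed as percent of the Aβ-induced signal increase.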

N2a [4] = test: Cytotoxicity against mouse Neuro2a cells assessed as cell viability after 72 hrs by MTT assay; assay type: ADME, cell-based
N2a [5] = test: Inhibition of reactive oxygen species production in mouse Neuro2a cells assessed as decrease in H2O2 levels after 6 hrs by ROS-Glo luminescence assay; assay type: functional, cell-based
How it was run: (§1)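 Neuro-2a cells, 2000 per well, given compounds from 10-dose 3-fold serial dilutions of 10 mM DMSO stocks. H2O2 substrate added immediately, then 6 h at 37 °C, 5% CO2. ROS-Glo detection reagent added for 20 min at RT, then luminescence read. H2O2 expressed as fold of untreated, with IC50 fitted from the dose series.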

[6] = Cytotoxicity against mouse Neuro2a cells assessed as cell viability at 10 uM after 72 hrs by MTT assay relative to control; assay type: cell-based, N2a; conditions: read-out: Activity
How it was run: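 Neuro-2a cells grown in EMEM with 10% FBS and penicillin/streptomycin. A 10 mM DMSO stock was diluted 3-fold over 10 doses in DMSO, and 2000 cells were added per well. Incubated 72 h at 37 °C, 5% CO2. MTT added for 4 h, then solubilization/stop solution for 1 h. Absorbance read at 590 nm. Viability is from color intensity, with IC50 fitted to a sigmoidal dose-response curve.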

[7] = molecular target: Voltage-gated inwardly rectifying potassium channel KCNH2 (Homo sapiens, UniProt Q12809); test: Displacement of [3H]-Astemizole from human ERG expressed in HEK293 cell membranes measured after 1 hr by microbeta counting method
How it was run: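 Radioligand binding to membranes (2.5 µg) from HEK-293 cells expressing hERG. Buffer was 50 mM Hepes pH 7.4 with 60 mM KCl, 0.1% BSA and 4 nM [3H]astemizole, incubated 1 h at RT. Samples filtered through PEI-soaked filtermat. Non-specific binding defined with 0.1 µM astemizole. Used 5–6 test concentrations in duplicate, with isotherms from two assays.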

[8] = Cytotoxicity against mouse HT22 cells assessed as cell viability at 5 uM after 24 hrs by MTT assay relative to control; assay type: cell-based, HT-22; conditions: read-out: Activity
How it was run: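 HT-22 cells, 5000 per well, seeded one day before the assay. Compound solution added, then cells incubated 24 h at 37 °C. MTT added for 2 h at 37 °C. Formazan dissolved in 10% Triton X-100 in isopropanol with 0.1 M HCl for 1 h at room temperature, then absorbance read. Viability relative to vehicle control, without Aβ.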

[9] = Effective permeability of the compound at pH 7.4 at 50 uM after 4 hrs by PAMPA; assay type: physicochemical; conditions: read-out: Peff
How it was run: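 BBB-PAMPA (double-sink) setup. 10 mM DMSO stocks were diluted to 50 µM in buffer pH 7.4 as the donor, with brain sink buffer as the acceptor. Incubated 4 h at 26 °C. Donor, acceptor and reference concentrations measured by UV (230–498 nm), and Pe calculated on a double-sink basis.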

[10] = molecular target: Peptidyl-prolyl cis-trans isomerase F, mitochondrial (Mus musculus) (UniProt Q99KR7); test: (§2) Inhibition of Cyclophilin D in mouse HT22 cells assessed as neuroprotective activity against amyloid beta (1 to 42) induced impairment of ATP production by measuring assessed as recovery of ATP production at 5 uM pretreated for 10 mins followed by amyloid beta (1 to 42) stimulation measured after 7 hrs by luciferase based assay relative to control; assay type: cell-based; design: scale not given: the % may be the effect or the level left
How it was run: (§3)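 HT-22 cells, 10,000 per well, seeded one day before. Cells pretreated 10 min at 37 °C with compound, then Aβ1-42 added, and incubated 7 h. Cells were washed, lysed in 1% Triton X-100/TBST, and equal protein amounts (BCA) assayed for ATP by luciferase. Recovery was calculated against the Aβ-treated vehicle control. ATP viability comes from samples without Aβ.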

N2a [11] = test: Induction of reactive oxygen species production in mouse Neuro2a cells assessed as H2O2 level at 10 uM after 6 hrs by ROS-Glo luminescence assay relative to control; assay type: cell-based; how it was run: as §1
[12] = molecular target: Peptidyl-prolyl cis-trans isomerase F, mitochondrial (Mus musculus) (UniProt Q99KR7); test: as §2, with “cell viability” for “assessed as recovery of ATP production”, “5” for “5 uM”; how it was run: as §3

Chain of Peptidyl-prolyl cis-trans isomerase F, mitochondrial (Mus musculus) (Q99KR7 whole entry): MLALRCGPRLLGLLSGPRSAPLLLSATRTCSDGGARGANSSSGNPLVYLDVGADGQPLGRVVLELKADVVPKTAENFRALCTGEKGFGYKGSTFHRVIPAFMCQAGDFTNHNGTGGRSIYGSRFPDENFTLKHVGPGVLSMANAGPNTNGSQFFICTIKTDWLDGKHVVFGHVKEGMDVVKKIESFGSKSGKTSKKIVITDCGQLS
Chain of Voltage-gated inwardly rectifying potassium channel KCNH2 (Q12809 whole entry): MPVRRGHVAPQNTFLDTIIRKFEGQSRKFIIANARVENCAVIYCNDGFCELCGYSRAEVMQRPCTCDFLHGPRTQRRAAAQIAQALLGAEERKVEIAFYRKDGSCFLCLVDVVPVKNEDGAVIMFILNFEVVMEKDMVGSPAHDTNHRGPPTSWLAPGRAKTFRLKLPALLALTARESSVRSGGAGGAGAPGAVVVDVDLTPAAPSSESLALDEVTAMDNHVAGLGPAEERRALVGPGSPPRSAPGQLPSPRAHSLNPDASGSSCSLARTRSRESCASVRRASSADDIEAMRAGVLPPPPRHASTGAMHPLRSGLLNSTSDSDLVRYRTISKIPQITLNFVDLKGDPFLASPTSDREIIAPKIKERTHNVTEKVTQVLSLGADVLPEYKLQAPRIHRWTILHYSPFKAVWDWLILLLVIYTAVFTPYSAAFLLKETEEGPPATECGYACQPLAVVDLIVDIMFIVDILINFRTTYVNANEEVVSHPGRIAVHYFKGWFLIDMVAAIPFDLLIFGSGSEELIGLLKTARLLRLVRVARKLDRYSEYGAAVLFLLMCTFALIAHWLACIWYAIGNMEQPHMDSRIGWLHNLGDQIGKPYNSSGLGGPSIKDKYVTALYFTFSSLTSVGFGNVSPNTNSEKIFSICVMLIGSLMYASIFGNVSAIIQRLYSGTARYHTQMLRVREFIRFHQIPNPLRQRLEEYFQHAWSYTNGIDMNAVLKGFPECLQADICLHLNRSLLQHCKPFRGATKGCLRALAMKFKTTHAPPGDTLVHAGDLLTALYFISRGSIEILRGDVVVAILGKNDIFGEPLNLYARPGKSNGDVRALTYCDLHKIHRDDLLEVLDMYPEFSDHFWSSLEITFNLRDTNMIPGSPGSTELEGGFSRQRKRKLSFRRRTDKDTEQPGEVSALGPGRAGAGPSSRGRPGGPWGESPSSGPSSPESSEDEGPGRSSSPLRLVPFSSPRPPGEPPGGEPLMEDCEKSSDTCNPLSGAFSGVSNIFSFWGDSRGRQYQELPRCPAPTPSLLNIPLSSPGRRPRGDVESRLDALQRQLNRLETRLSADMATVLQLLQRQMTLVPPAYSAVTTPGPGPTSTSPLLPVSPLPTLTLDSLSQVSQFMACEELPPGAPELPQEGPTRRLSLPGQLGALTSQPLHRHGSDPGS

In the case of `CC(C)(C)CC(C)(C)NC(=O)Nc1ncccc1OCc1ccccc1Cl`, the Activity [1] is reported as 21%.

For `O=C(NCCN1CCNCC1)Nc1ncccc1OCc1ccccc1`, the inhibition [2] was 81%, the inhibition [3] was 97% and the IC50 (N2a [4]) was over 10 µM. The IC50 (N2a [5]) was over 10 µM, the viability at 72 h, 10 µM [6] was 102% and the IC50 [7] was over 28.7 µM. The Activity [1] was 16%, the viability at 24 h, 5 µM [8] was 133% and the Papp at 4 h, 50 µM [9] was 20.6 ×10⁻⁶ cm/s. For the same molecule, the Activity [10] was 87%, the “fold change (FC)” value (N2a [11]) was 0.97 and the Activity [12] was 78%.

For `CC(C)(C)CC(C)(C)NC(=O)Nc1ncccc1OCc1cccc(Cl)c1`, the Activity [1] was 50%.

`O=C(Nc1ncccc1OCc1ccc(Cl)cc1)NC1CCCCCC1` showed an IC50 (N2a [4]) of over 10 µM, an IC50 (N2a [5]) of over 10 µM and a viability at 72 h, 10 µM [6] of 85.2%. The Activity [1] was 19%, the Activity [10] was 47% and the “fold change (FC)” value (N2a [11]) was 1.15. The Activity [12] was 105%.

In the case of `CC1=CC(=O)c2ccccc2C1=O` [MENADIONE], the IC50 (N2a [5]) is reported as 2.69 µM and the “fold change (FC)” value (N2a [11]) is reported as 6.94.

Molecule `O=C(Nc1ncccc1OCc1ccccc1)NC1CCCCCC1` has an Activity [1] of 130%.

Work on `O=C(NCCN1CCNCC1)Nc1ncccc1OCc1cccc(Cl)c1` yielded an Activity [1] of 48%.

With `CC(C)(C)NC(=O)Nc1ncccc1OCc1ccc(Cl)cc1` the IC50 (N2a [4]) was over 10 µM, the IC50 (N2a [5]) was over 10 µM and the viability at 72 h, 10 µM [6] was 93.1%. The Activity [1] was 35%, the Activity [10] was 13% and the “fold change (FC)” value (N2a [11]) was 0.91. The Activity [12] was 104%.

For `Cn1c(=O)c2[nH]cnc2n(C)c1=O.O` [THEOPHYLLINE], the Papp at 4 h, 50 µM [9] was 0.29 ×10⁻⁶ cm/s.

For `O=C(Nc1ncccc1OCc1ccc(F)cc1)NC1CCCCCC1`, the IC50 (N2a [4]) was over 10 µM, the IC50 (N2a [5]) was over 10 µM and the viability at 72 h, 10 µM [6] was 93.2%. The Activity [1] was 28%, the Activity [10] was 40% and the “fold change (FC)” value (N2a [11]) was 0.91. The Activity [12] was 99%.

With `O=C(NCCCl)Nc1ncccc1OCc1cccc(Cl)c1` the Activity [1] was 73%.

With `CC(C)(C)NC(=O)Nc1ncccc1OCc1cccc(Cl)c1` the Activity [1] was 176%.

In the case of `CC(C)(C)NC(=O)Nc1ncccc1OCc1ccccc1`, the inhibition [2] is reported as 11%, the inhibition [3] is reported as 95% and the IC50 (N2a [4]) is reported as over 10 µM. For the same molecule, the IC50 (N2a [5]) was over 10 µM, the viability at 72 h, 10 µM [6] was 106% and the Activity [1] was 23%. For the same molecule, the viability at 24 h, 5 µM [8] was 92%, the Papp at 4 h, 50 µM [9] was 45.1 ×10⁻⁶ cm/s and the Activity [10] was 72%. The “fold change (FC)” value (N2a [11]) was 0.92 and the Activity [12] was 103%.

In the case of `O=C(NCCCl)Nc1ncccc1OCc1ccccc1Cl`, the Activity [1] is reported as 41%.

For `O=C(Nc1ncccc1OCc1cccc(F)c1)NC1CCCCCC1`, the Activity [1] was 91%.

With `O=C(NCCCl)Nc1ncccc1OCc1ccccc1` the Activity [1] was 169%.

For `CC(=O)[C@H]1CC[C@H]2[C@@H]3CCC4=CC(=O)CC[C@]4(C)[C@H]3CC[C@]12C` [PROGESTERONE], the Papp at 4 h, 50 µM [9] was 48.8 ×10⁻⁶ cm/s.

For `CCNC(=O)Nc1ncccc1OCc1ccc(F)cc1`, the Activity [1] was 127%.

Molecule `CC(C)(C)NC(=O)Nc1ncccc1OCc1ccc(F)cc1` has an Activity [1] of 49%.

For `CCNC(=O)Nc1ncccc1OCc1cccc(F)c1`, the IC50 (N2a [4]) was over 10 µM, the IC50 (N2a [5]) was over 10 µM and the viability at 72 h, 10 µM [6] was 96.6%. The Activity [1] was 14%, the Activity [10] was 41% and the “fold change (FC)” value (N2a [11]) was 1.14. It also gave an Activity [12] of 102%.

For `CN[C@@H]1C[C@H]2O[C@@](C)([C@@H]1OC)n1c3ccccc3c3c4c(c5c6ccccc6n2c5c31)C(=O)NC4` [STAUROSPORINE], the viability at 72 h, 10 µM [6] was 1.3%.

`CCNC(=O)Nc1ncccc1OCc1ccccc1Cl` gave an Activity [1] of 49%.

Work on `CC(C)(C)CC(C)(C)NC(=O)Nc1ncccc1OCc1cccc(F)c1` yielded an IC50 (N2a [4]) of over 10 µM, an IC50 (N2a [5]) of over 10 µM and a viability at 72 h, 10 µM [6] of 101%. For the same molecule, the Activity [1] was 31%, the Activity [10] was -140% and the “fold change (FC)” value (N2a [11]) was 1.02. For the same molecule, the Activity [12] was 30%.

With `O=C(NCCCl)Nc1ncccc1OCc1ccc(F)cc1` the Activity [1] was 64%.

`O=C(Nc1ncccc1OCc1cccc(Cl)c1)NC1CCCCCC1` gave an Activity [1] of 46%.

For `O=C(Nc1ncccc1OCc1ccccc1Cl)NC1CCCCCC1`, the Activity [1] was 41%.

For `CC(C)(C)NC(=O)Nc1ncccc1OCc1cccc(F)c1`, the IC50 (N2a [4]) was over 10 µM, the IC50 (N2a [5]) was over 10 µM and the viability at 72 h, 10 µM [6] was 95.8%. For the same molecule, the Activity [1] was 44%, the Activity [10] was 45% and the “fold change (FC)” value (N2a [11]) was 0.94. It also gave an Activity [12] of 129%.

Molecule `CCNC(=O)Nc1ncccc1OCc1ccc(Cl)cc1` has an Activity [1] of 94%.

`NC(=O)CN1CCCC1=O` showed an inhibition [2] of 29%, an inhibition [3] of 129% and a viability at 24 h, 5 µM [8] of 132%. The Activity [10] was 127% and the Activity [12] was 88%.

`O=C(NCCCl)Nc1ncccc1OCc1ccc(Cl)cc1` showed an Activity [1] of 131%.
